Data reported in ChEMBL document CHEMBL4673212, “Investigation of synergistic antimicrobial effects of the drug combinations of meropenem and 1,2-benzisoselenazol-3(2H)-one derivatives on carbapenem-resistant Enterobacteriaceae producing NDM-1” (Eur J Med Chem, 2018).
The source made the active and inactive calls. The rule behind the calls is not given here.

Columns and labels:
[1] = target: Metallo-beta-lactamase type 2 (Klebsiella pneumoniae) (UniProt C7C422); experiment: Inhibition of wild type N-terminal His6-tagged Klebsiella pneumoniae NDM-1 expressed in Escherichia coli BL21 assessed as residual activity preincubated for 20 mins by rapid high dilution method relative to control
Outline: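 Reversibility was tested by rapid high dilution: NDM-1 was preincubated 20 min with compound, then diluted. Residual nitrocefin hydrolysis was compared with an enzyme control lacking compound.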

Escherichia coli [2] = experiment: Growth inhibition of carbapenem-resistant Escherichia coli isolate 33 harboring CTX-M-15 by CLSI protocol based assay; type: functional
[3] = target: Metallo-beta-lactamase type 2 (Klebsiella pneumoniae) (UniProt C7C422); experiment: Inhibition of wild type N-terminal His6-tagged Klebsiella pneumoniae NDM-1 expressed in Escherichia coli BL21 assessed as inactivation constant using nitrocefin as substrate measured after 30 mins
Outline: (§1)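 1 nM purified His6-NDM-1 was mixed with varying compound concentrations in 50 mM phosphate buffer ± 50 µM ZnSO4 with BSA. Nitrocefin was added at 7× Km and velocity read at 482 nm, in triplicate. ln(% residual activity) versus incubation time gave kobs, which was fitted hyperbolically against concentration for KI and kinact.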

Citrobacter freundii [4] = experiment: Synergistic antibacterial activity against carbapenem-resistant Citrobacter freundii isolate 35 harboring CTX-M-3, KPC-2 and SHV-12 assessed as fractional inhibitory concentration index in presence of meropenem by CLSI protocol based assay; type: functional
[5] = target: Metallo-beta-lactamase type 2 (Klebsiella pneumoniae) (UniProt C7C422); experiment: Binding affinity to wild type N-terminal His6-tagged Klebsiella pneumoniae NDM-1 expressed in Escherichia coli BL21 assessed as formation of compound-intact protein complex by measuring molecular weight measured after 20 mins by ESI-MS analysis
Outline: (§2)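 NDM-1 (20 µM) incubated 20 min with equimolar compound in 20 mM ammonium acetate. Native sample infused by nano-ESI with spray held ~20 min at 150 V. For the denatured sample, an equal volume of acetonitrile with 0.5% formic acid was added before syringe-pump loading at 5 µL/min. Complex formation was read from mass.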

L929 [6] = experiment: Cytotoxicity against mouse L929 cells assessed as effect on morphological changes at 0.13 to 2 mg/ml by microscopic analysis; type: cell-based; settings: dose 0.13-2 mg/ml
Outline: (§3)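 HeLa and L929 cells were examined by microscopy for morphological change after incubation with compound at the MTT-assay concentrations.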

[7] = target: Metallo-beta-lactamase type 2 (Klebsiella pneumoniae) (UniProt C7C422); experiment: (§4) Inhibition of wild type N-terminal His6-tagged Klebsiella pneumoniae NDM-1 expressed in Escherichia coli BL21 using nitrocefin as substrate measured after 30 mins; outline: as §1
[8] = target: T1, Metallo-beta-lactamase type 2 (Klebsiella pneumoniae, UniProt C7C422); experiment: as §4; outline: as §1
[9] = target: Metallo-beta-lactamase type 2 (Klebsiella pneumoniae) (UniProt C7C422); experiment: Inhibition of wild type N-terminal His6-tagged Klebsiella pneumoniae NDM-1 expressed in Escherichia coli BL21 assessed as ratio of Kinact/Ki using nitrocefin as substrate measured after 30 mins; outline: as §1
L929 [10] = experiment: Cytotoxicity against mouse L929 cells assessed as increase in cell viability at 2 mg/ml measured after 48 hrs by MTT assay; type: cell-based; settings: l929, 48 h
Outline: (§5)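 MTT assay. HeLa or L929 cells were seeded at 1×10^4/well in DMEM with 10% FBS and grown 12 h at 37 °C. They were exposed to 0.13–2 mg/mL compound (DMSO stock) for 48 h, then given 0.5 mg/mL MTT for 3 h at 37 °C. Formazan was dissolved in DMSO and read at 490 nm. Survival % was blank-corrected against the 0.5% DMSO medium control.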

Enterobacter cloacae [11] = experiment: Potentiation of meropenem-induced antibacterial activity against carbapenem-resistant Enterobacter cloacae isolate 07 harboring CTX-M-14, TEM-1 and SHV-12 assessed as meropenem MIC by CLSI protocol based assay (reference value: 64 ug/ml); type: functional
L929 [12] = experiment: Cytotoxicity against mouse L929 cells assessed as increase in cell viability at 0.13 to 2 mg/ml measured after 48 hrs by MTT assay relative to control; type: cell-based; settings: l929, 48 h, dose 0.13-2 mg/ml; outline: as §5
Escherichia coli [13] = experiment: Potentiation of meropenem-induced antibacterial activity against Escherichia coli TG1 transformed with IncX3 plasmid expressing blaNDM-1 assessed as bacterial growth inhibition by measuring meropenem MIC incubated for overnight by CLSI protocol based assay; type: functional; settings: time 12 hrs
HeLa [14] = experiment: Cytotoxicity against human HeLa cells assessed as increase in cell viability at 0.13 to 2 mg/ml measured after 48 hrs by MTT assay relative to control; type: cell-based; settings: dose 0.13-2 mg/ml; outline: as §5
[15] = target: Metallo-beta-lactamase type 2 (Klebsiella pneumoniae) (UniProt C7C422); experiment: Inhibition of wild type N-terminal His6-tagged Klebsiella pneumoniae NDM-1 expressed in Escherichia coli BL21 assessed as loss of zinc ion at enzyme active site leading to formation of compound-intact protein complex after 20 mins by ESI-MS analysis
Outline: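 Native mass analysis: 20 µM purified NDM-1 plus equimolar compound in 20 mM ammonium acetate, 20 min, then infused into nano-ESI source (spray ~20 min at 150 V). Adduct formation and zinc content were read from protein mass.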

[16] = target: T1, Metallo-beta-lactamase type 2; experiment: Inhibition of wild type N-terminal His6-tagged Klebsiella pneumoniae NDM-1 expressed in Escherichia coli BL21 assessed as inhibition constant using nitrocefin as substrate measured after 30 mins; outline: as §1
Enterobacter cloacae [17] = experiment: Potentiation of meropenem-induced antibacterial activity against carbapenem-resistant Enterobacter cloacae isolate 19 harboring CTX-M-14 and KPC-2 assessed as meropenem MIC by CLSI protocol based assay (Rvb >= 128 ug/ml); type: functional
Citrobacter freundii [18] = experiment: Synergistic antibacterial activity against carbapenem-resistant Citrobacter freundii isolate 17 harboring SHV-12 assessed as fractional inhibitory concentration index in presence of meropenem by CLSI protocol based assay; type: functional
Outline: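 FIC index from MICs of compound alone, meropenem alone, and the 1:1 (mass) compound–meropenem combination, read by eye after overnight incubation in a CLSI-based assay. FIC index = MICcombo/MICcpd + MICcombo/MICMem. FIC index ≤0.5 counted as synergy. At least triplicate assays. Clinical NDM-1 isolates for 17-39; E. coli TG1 carrying the IncX3 blaNDM-1 plasmid for 15.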

Klebsiella oxytoca = experiment: Potentiation of meropenem-induced antibacterial activity against carbapenem-resistant Klebsiella oxytoca isolate 03 harboring SHV-12 assessed as meropenem MIC by CLSI protocol based assay (Rvb >= 128 ug/ml); type: functional
HeLa [19] = experiment: Cytotoxicity against human HeLa cells assessed as increase in cell viability at 2 mg/ml measured after 48 hrs by MTT assay; type: cell-based; outline: as §5
HeLa [20] = experiment: Cytotoxicity against human HeLa cells assessed as effect on morphological changes at 0.13 to 2 mg/ml by microscopic analysis; type: cell-based; settings: dose 0.13-2 mg/ml; outline: as §3
Enterobacter cloacae [21] = experiment: Growth inhibition of carbapenem-resistant Enterobacter cloacae isolate 07 harboring CTX-M-14, TEM-1 and SHV-12 by CLSI protocol based assay; type: functional
Klebsiella pneumoniae = experiment: Potentiation of meropenem-induced antibacterial activity against carbapenem-resistant Klebsiella pneumoniae isolate 04 harboring CTX-M-14, VIM-1, TEM-1 and SHV-12 assessed as meropenem MIC by CLSI protocol based assay (Rvb >= 128 ug/ml); type: functional
[22] = Toxicity in Galleria mellonella wax moth larve assessed as mortality at 10 mg/kg relative to control; type: organism-based; settings: in vivo, read-out: Activity
[23] = target: Metallo-beta-lactamase type 2 (Klebsiella pneumoniae) (UniProt C7C422); experiment: Binding affinity to denatured N-terminal His6-tagged Klebsiella pneumoniae NDM-1 expressed in Escherichia coli BL21 assessed as formation of compound-intact protein complex by measuring molecular weight measured after 20 mins by ESI-MS analysis; outline: as §2
[24] = Covalent inhibition of Escherichia coli NDM-1 using nitrocefin as substrate

Chain of Metallo-beta-lactamase type 2 (Klebsiella pneumoniae) (C7C422 whole entry, the tested form may be a part): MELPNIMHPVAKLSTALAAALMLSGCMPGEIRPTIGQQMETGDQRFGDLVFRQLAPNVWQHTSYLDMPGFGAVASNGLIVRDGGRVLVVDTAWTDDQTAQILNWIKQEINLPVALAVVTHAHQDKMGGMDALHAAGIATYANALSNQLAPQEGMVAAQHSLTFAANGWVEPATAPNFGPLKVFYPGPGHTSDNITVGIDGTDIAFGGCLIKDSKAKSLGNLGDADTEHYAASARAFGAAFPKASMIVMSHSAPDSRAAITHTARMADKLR
T1 sequence (C7C422 whole entry): as the sequence (C7C422 whole entry, the tested form may be a part) above

In the case of CC(C)(C)OC(=O)NCCn1[se]c2ccccc2c1=O, the Activity [1] is reported as 40%, the MIC (Escherichia coli [2]) is reported as ≥ 128 µg/mL and the Kinact [3] is reported as 0.068 min⁻¹. The “fractional inhibitory concentration index (FICI)” value (Citrobacter freundii [4]) was 0.13, the Activity [5] was 26300 Da and the Activity (L929 [6]) was “Non-Toxic”. For the same compound, the inhibition [7] was “Dose-dependent effect”, the IC50 [8] was 13 µM and the Ratio [9] was 0.067 mM⁻¹ s⁻¹. For the same compound, the Activity (L929 [10]) was “Non-Toxic”, the MIC (Enterobacter cloacae [11]) was 8 µg/mL and the Activity (L929 [12]) was 70%. For the same compound, the MIC (Escherichia coli [13]) was 2 µg/mL, the Activity (HeLa [14]) was 70% and the inhibition [15] was “Active”. For the same compound, the Ki [16] was 17 µM, the MIC (Enterobacter cloacae [17]) was 16 µg/mL and the “fractional inhibitory concentration index (FICI)” value (Citrobacter freundii [18]) was 0.09. For the same compound, the MIC (Klebsiella oxytoca) was 8 µg/mL, the Activity (HeLa [19]) was “Non-Toxic” and the Activity (HeLa [20]) was “Non-Toxic”. For the same compound, the MIC (Enterobacter cloacae [21]) was ≥ 128 µg/mL, the MIC (Klebsiella pneumoniae) was 32 µg/mL and the mortality [22] was 100%. It also gave an Activity [23] of 26200 Da.
For O=c1c2ccccc2[se]n1-c1ccccc1 [EBSELEN], the MIC (Escherichia coli [2]) was ≥ 128 µg/mL, the Ki [24] was 380 nM and the “fractional inhibitory concentration index (FICI)” value (Citrobacter freundii [4]) was 0.5. The MIC (Enterobacter cloacae [11]) was 16 µg/mL, the MIC (Escherichia coli [13]) was 16 µg/mL and the MIC (Enterobacter cloacae [17]) was ≥ 128 µg/mL. The “fractional inhibitory concentration index (FICI)” value (Citrobacter freundii [18]) was 0.38, the MIC (Klebsiella oxytoca) was 32 µg/mL and the MIC (Enterobacter cloacae [21]) was ≥ 128 µg/mL. The MIC (Klebsiella pneumoniae) was 64 µg/mL.
